According to ChEMBL document CHEMBL4138168, “Design and synthesis of novel thiobarbituric acid derivatives targeting both wild-type and BRAF-mutated melanoma cells” (Eur J Med Chem, 2018):
pIC50: −log10 of the molar value. Active and inactive are the calls of the source. No cut-off for these calls is given here.

What was measured:
CHL-1 [1] = experiment: Induction of apoptosis in human CHL-1 cells harboring wild type BRAF assessed as increase in phosphorylated Bcl-2 level at 5 to 25 uM after 24 hrs by Western blot analysis; type: functional, cell-based
In short: (§1)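 2 × 10^6 cells treated with the indicated concentrations for 24 h. Whole-cell lysates run on SDS-PAGE, transferred to PVDF, probed with antibodies against apoptosis/survival proteins, and detected by enhanced chemiluminescence.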

WM 266-4 = experiment: Antiproliferative activity against human WM266.4 cells after 48 hrs by MTT assay; type: functional, cell-based; conditions: WM 266-4, 48 h
In short: (§2)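 3,000 cells per well, grown at 37 °C (DMEM with 10% FBS and penicillin/streptomycin; HCT116 in McCoy's 5A). Cells exposed in triplicate to 0.5–25 μM compound for 48 h. MTT (5 mg/mL PBS stock) added for 3 h, formazan dissolved in DMSO, OD read at 570 nm minus 630 nm background. IC50 from non-linear regression of two independent experiments.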

UACC-903 [2] = experiment: Induction of apoptosis in human UACC-903 cells harboring BRAF mutant assessed as live cells level at 25 uM after 24 hrs by AAD dye containing caspase 3/7 activity assay (reference value: 90.06%); type: functional
UACC-903 [3] = experiment: Induction of apoptosis in human UACC-903 cells harboring BRAF mutant assessed as apoptotic cells level at 25 uM after 24 hrs by AAD dye containing caspase 3/7 activity assay (reference value: 6.88%); type: functional
UACC-903 [4] = experiment: Induction of apoptosis in human UACC-903 cells harboring BRAF mutant assessed as late apoptotic cells at 5 uM after 24 hrs by Annexin V/7-AAD staining-based assay (reference value: 1.56%); type: functional
CHL-1 [5] = experiment: Induction of apoptosis in human CHL-1 cells harboring wild type BRAF assessed as increase in dead cells at 50 uM after 24 hrs by Calcein-AM/ethidium bromide staining-based fluorescence assay (reference value: 2%); type: functional
UACC-903 [6] = experiment: Induction of apoptosis in human UACC-903 cells harboring BRAF mutant assessed as apoptotic cells level at 5 uM after 24 hrs by AAD dye containing caspase 3/7 activity assay (reference value: 6.88%); type: functional
[7] = Cytotoxicity against human MCF10A cells assessed as cell viability at 25 uM after 48 hrs by MTT assay relative to control; type: cell-based, MCF-10A; conditions: read-out: Activity
In short: (§3)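 MTT viability at a single 25 μM dose, 48 h, 3,000 cells/well. MCF10A normal breast epithelial cells were kept in MEGM mammary epithelial medium; the cancer lines were in DMEM with 10% FBS, 37 °C. OD at 570 nm with 630 nm background, expressed relative to control.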

MCF7 [8] = experiment: Antiproliferative activity against human MCF7 cells expressing ER/PR/HER2 after 48 hrs by MTT assay; type: functional, cell-based; conditions: MCF7, 48 h; in short: as §2
UACC-903 [9] = experiment: Induction of apoptosis in human UACC-903 cells harboring BRAF mutant assessed as viable cells at 5 uM after 24 hrs by Annexin V/7-AAD staining-based assay (reference value: 95.64%); type: functional; conditions: UACC-903, 24 h, read-out: Activity
UACC-903 [10] = experiment: Induction of apoptosis in human UACC-903 cells harboring BRAF mutant assessed as […] in cleaved PARP level at 5 to 25 uM after 24 hrs by Western blot analysis; type: functional, cell-based; in short: as §1
UACC-903 [11] = experiment: Induction of apoptosis in human UACC-903 cells harboring BRAF mutant assessed as necrotic cells at 25 uM after 24 hrs by Annexin V/7-AAD staining-based assay (reference value: 0.12%); type: functional
[12] = Antiproliferative activity against human A375M cells after 48 hrs by MTT assay; type: functional, cell-based; in short: as §2
UACC-903 [13] = experiment: Induction of apoptosis in human UACC-903 cells harboring BRAF mutant assessed as early apoptotic cells at 25 uM after 24 hrs by Annexin V/7-AAD staining-based assay (reference value: 2.68%); type: functional
PANC-1 = experiment: Antiproliferative activity against human PANC1 cells after 48 hrs by MTT assay; type: functional, cell-based; conditions: PANC-1, 48 h; in short: as §2
UACC-903 [14] = experiment: Antiproliferative activity against human UACC-903 cells harboring BRAF mutant after 48 hrs by MTT assay; type: functional, cell-based; conditions: UACC-903, 48 h; in short: as §2
UACC-903 [15] = experiment: Induction of apoptosis in human UACC-903 cells harboring BRAF mutant assessed as increase in phosphorylated Bcl-2 level at 5 to 25 uM after 24 hrs by Western blot analysis; type: functional, cell-based; in short: as §1
[16] = Selectivity ratio of cytotoxicity against human MCF10A cells to cytotoxicity against human MDA-MB-231 cells; type: toxicity, cell-based; conditions: MCF10A cells versus MDA-MB-231 cells
[17] = Selectivity ratio of cytotoxicity against human MCF10A cells to IC50 for human UACC-903 cells harboring BRAF mutant; type: toxicity, cell-based; conditions: MCF10A cells versus UACC-903 cells harboring BRAF mutant
UACC-903 [18] = experiment: Cytotoxicity against human UACC-903 cells assessed as cell viability at 25 uM after 48 hrs by MTT assay relative to control; type: functional, cell-based; conditions: UACC-903, 48 h
In short: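 MCF10A normal breast epithelial cells were kept in MEGM mammary epithelial medium; the cancer lines were in DMEM with 10% FBS, 37 °C. OD at 570 nm with 630 nm background, expressed relative to control.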

MDA-MB-231 = experiment: Cytotoxicity against human MDA-MB-231 cells assessed as cell viability at 25 uM after 48 hrs by MTT assay relative to control; type: functional; conditions: MDA-MB-231, 48 h, read-out: Activity; in short: as §3
UACC-903 [19] = experiment: Induction of apoptosis in human UACC-903 cells harboring BRAF mutant assessed as increase in dead cells at 50 uM after 24 hrs by Calcein-AM/ethidium bromide staining-based fluorescence assay (reference value: 3%); type: functional
MCF7 [20] = experiment: Cytotoxicity against human MCF7 cells assessed as cell viability at 25 uM after 48 hrs by MTT assay relative to control; type: functional; conditions: MCF7, 48 h, read-out: Activity; in short: as §3
CHL-1 [21] = experiment: Induction of apoptosis in human CHL-1 cells harboring wild type BRAF assessed as […] in cleaved PARP level at 5 to 25 uM after 24 hrs by Western blot analysis; type: functional, cell-based; in short: as §1
UACC-903 [22] = experiment: Induction of apoptosis in human UACC-903 cells harboring BRAF mutant assessed as dead cells level at 5 uM after 24 hrs by AAD dye containing caspase 3/7 activity assay (reference value: 0.06%); type: functional
UACC-903 [23] = experiment: Induction of apoptosis in human UACC-903 cells harboring BRAF mutant assessed as dead cells level at 25 uM after 24 hrs by AAD dye containing caspase 3/7 activity assay (reference value: 0.06%); type: functional
[24] = Antiproliferative activity against human 1205 Lu cells after 48 hrs by MTT assay; type: functional, cell-based; in short: as §2
CHL-1 [25] = experiment: Induction of apoptosis in human CHL-1 cells harboring wild type BRAF assessed as decrease in Bcl-xL level at 5 to 25 uM after 24 hrs by Western blot analysis; type: functional, cell-based; in short: as §1
UACC-903 [26] = experiment: Induction of apoptosis in human UACC-903 cells harboring BRAF mutant assessed as live cells level at 5 uM after 24 hrs by AAD dye containing caspase 3/7 activity assay (reference value: 90.06%); type: functional
UACC-903 [27] = experiment: Induction of apoptosis in human UACC-903 cells harboring BRAF mutant assessed as early apoptotic cells at 5 uM after 24 hrs by Annexin V/7-AAD staining-based assay (reference value: 2.68%); type: functional

Which results are given for `O=C1NC(=S)N(c2ccccc2)C(=O)/C1=C/C=C/c1cccs1`?
Activity (CHL-1 [1]): Active; pIC50 (WM 266-4): 5.04; Activity (UACC-903 [2]): 25.7%; Activity (UACC-903 [3]): 50.06%; Activity (UACC-903 [4]): 3.18%; Activity (CHL-1 [5]): 40%; Activity (UACC-903 [6]): 9.68%; viability at 48 h, 25 µM [7]: 60%; pIC50 (MCF7 [8]): 4.78; viability at 5 µM (UACC-903 [9]): 92.6%; Activity (UACC-903 [10]): Active; Activity (UACC-903 [11]): 5.31%; pIC50 [12]: 4.83; Activity (UACC-903 [13]): 21.04%; pIC50 (PANC-1): 5.08; pIC50 (UACC-903 [14]): 5.12; Activity (UACC-903 [15]): Active; selectivity ratio [16]: 2; selectivity ratio [17]: 3; pIC50 (UACC-903 [18]): 5.42; viability at 25 µM (MDA-MB-231): 20 to 30%; Activity (UACC-903 [19]): 45%; viability at 25 µM (MCF7 [20]): 20 to 30%; Activity (CHL-1 [21]): Active; Activity (UACC-903 [22]): 0.18%; Activity (UACC-903 [23]): 0.14%; pIC50 [24]: 4.87; Activity (CHL-1 [25]): Active; Activity (UACC-903 [26]): 87.26%; Activity (UACC-903 [27]): 3.7%

For `O=C1NC(=S)NC(=O)C1=C/C=C/c1cccs1`, which Activity (CHL-1 [1]) is on record?
The Activity was “Active”.

And the pIC50 (WM 266-4)?
Its pIC50 is 5.10.

And the Activity (UACC-903 [2])?
Its Activity is 17.4%.

What about the Activity (UACC-903 [3]) of the same compound?
Its Activity is 38.14%.

And the Activity (UACC-903 [4])?
Its Activity is 3.14%.

And the Activity (CHL-1 [5])?
Its Activity is 98%.

And the Activity (UACC-903 [6])?
Its Activity is 5.46%.

What about the viability at 48 h, 25 µM [7] of the same compound?
The viability at 48 h, 25 µM was 60%.

And the pIC50 (MCF7 [8])?
The pIC50 was 4.79.

What about the viability at 5 µM (UACC-903 [9]) of the same compound?
The viability at 5 µM was 91.3%.

And the Activity (UACC-903 [10])?
Its Activity is “Active”.

What about the Activity (UACC-903 [11]) of the same compound?
Its Activity is 3.42%.

What about the pIC50 [12] of the same compound?
Its pIC50 is 4.97.

What about the Activity (UACC-903 [13]) of the same compound?
The Activity was 30.28%.

And the pIC50 (PANC-1)?
Its pIC50 is 4.72.

What about the pIC50 (UACC-903 [14]) of the same compound?
Its pIC50 is 5.09.

And the Activity (UACC-903 [15])?
Its Activity is “Active”.

What about the selectivity ratio [16] of the same compound?
The selectivity ratio was 2.

And the selectivity ratio [17]?
Its selectivity ratio is 3.

What about the pIC50 (UACC-903 [18]) of the same compound?
The pIC50 was 5.40.

What about the viability at 25 µM (MDA-MB-231) of the same compound?
Its viability at 25 µM is 20 to 30%.

What about the Activity (UACC-903 [19]) of the same compound?
The Activity was 85%.

What about the viability at 25 µM (MCF7 [20]) of the same compound?
The viability at 25 µM was 20 to 30%.

And the Activity (CHL-1 [21])?
The Activity was “Active”.

What about the Activity (UACC-903 [22]) of the same compound?
The Activity was 0.32%.

And the Activity (UACC-903 [23])?
The Activity was 0.58%.

And the pIC50 [24]?
The pIC50 was 4.91.

And the Activity (CHL-1 [25])?
The Activity was “Active”.

And the Activity (UACC-903 [26])?
The Activity was 90.28%.

What about the Activity (UACC-903 [27]) of the same compound?
Its Activity is 5.12%.
